Assay outcomes deposited in PubChem BioAssay by The Scripps Research Institute Molecular Screening Center.
Sampled rows, rich in hits. Any-hit rate of the full collection: about 2.7%.
OXTR potentiator: potentiators of human oxytocin receptor. P30559. CHO-OTR cells, Fluo-8 calcium fluorescence, potentiator mode; 0% = oxytocin EC15, 100% = EC100. activation, % at 3 µM. 320,000 tested, 0.061% active. AID 2445;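 active = activation above that plate's cutoff, the mean activation of tested compounds plus 3 SD, cut at about 6.6% in these data, passing the limit was not always enough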
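test system = CHO-OTR cells, human receptor | compound = single-point 3.0 µM | schedule = 6 min compound pre-incubation at room temperature, 100 s kinetic read | signal = Fluo-8 no-wash calcium dye fluorescence, excitation 470-495 nm, emission 515-575 nm | repeats = single well per compound, singlicate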
OX1R antag-1: human HCRTR1 antagonism | O43613 | CHO/OX1R cells, Fluo-8 calcium fluorescence, orexin A | inhibition, % at 5 µM | 330,000 tested, 0.43% active | AID 434989;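 active = inhibition above its plate's threshold, mean inhibition of all tested compounds on the plate plus 3 SD, cut at about 37% in these data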
CHO parental Ca: counter-screen for OX1R antagonists: effect in parental CHO cells | AID 463079 | inhibition, % at 5.6 µM | 330,000 tested, 0.63% active | parental CHO-K1, ATP-induced calcium, Fluo-8 fluorescence;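 active = inhibition above that plate's mean sample inhibition plus 3 SD, cut at about 26% in these data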
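Test system: untransfected parental CHO cell line. Compound: one dose, 5.6 µM nominal. Detection: intracellular calcium via Fluo-8 no-wash fluorescent dye. Measure: % inhibition. Benchmarks: ATP-challenged DMSO wells low, unchallenged DMSO wells high.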
V1R ag counter: V1a receptor agonism, counter-screen for OXTR agonists; P37288; CHO-V1R cells, Fluo-8 calcium fluorescence, agonist mode; 0% DMSO, 100% 3 nM vasopressin; activation, % at 3 µM; 320,000 tested, 0.25% active;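 active = activation above the mean activation of all tested compounds plus 3 SD, per screening run, cut at about 20% in these data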;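 note: signal is peak over basal fluorescence ratio across a 100 second FLIPR read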
Target sequence (P37288 whole entry, looked up): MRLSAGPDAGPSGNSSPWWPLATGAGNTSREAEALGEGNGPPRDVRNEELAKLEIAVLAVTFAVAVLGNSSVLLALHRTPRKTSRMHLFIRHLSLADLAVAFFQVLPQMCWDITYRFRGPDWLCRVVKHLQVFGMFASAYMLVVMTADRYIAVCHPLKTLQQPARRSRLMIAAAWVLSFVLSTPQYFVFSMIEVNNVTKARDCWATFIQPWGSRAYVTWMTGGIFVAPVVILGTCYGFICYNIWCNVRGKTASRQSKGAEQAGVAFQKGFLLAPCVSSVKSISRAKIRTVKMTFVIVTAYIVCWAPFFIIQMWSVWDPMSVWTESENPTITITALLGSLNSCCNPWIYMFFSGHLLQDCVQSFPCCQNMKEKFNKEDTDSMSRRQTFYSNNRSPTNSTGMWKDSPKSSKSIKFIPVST
OXTR agonist: activates the human oxytocin receptor; P30559; CHO-OTR cells, Fluo-8 calcium fluorescence; normalized: DMSO 0%, oxytocin 100%; activation, % at 3 µM; 320,000 tested, 0.32% active;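 active = activation above the mean of all tested compounds plus 3 SD, cutoff set per screening run, cut at about 20% in these data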;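 note: peak over basal fluorescence ratio from a 100 s FLIPR kinetic read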
OX1R antag-2: antagonists of human orexin 1 receptor (OX1R). O43613. OX1R-expressing cells, FRET antagonist read-out. inhibition, % at 6.6 µM. 330,000 tested, 1.8% active; in the data active = inhibition mostly above about 38%, no sharp cut-off; inactive = mostly below about 40%
OXTR ag confirm: human OXTR agonism, confirmation; CHO-OTR cells, Fluo-8 calcium fluorescence, agonist; 390 tested, 20% active; shares compounds with OXTR agonist; activation, % at 3 µM; AID 434963;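 active = mean activation above about 20% derived from the earlier single-dose screen, limit read from the data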;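 note: peak over minimum fluorescence ratio per well during a 100 second FLIPR read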
V1R ag counter 3x: activates V1a receptor in oxytocin agonist counter-screen | shares compounds with OXTR agonist | CHO-V1R cells, Fluo-8 calcium fluorescence | activation, % at 3 µM | 390 tested, 10% active | AID 434991;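 active = mean activation over triplicate exceeds the hit threshold set in the earlier primary screen, cut at about 20% in these data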;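 note: peak over basal fluorescence ratio within a 100 second read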
OX1R Ca confirm: OX1R (human) antagonism, confirmed; shares compounds with OX1R antag-1; CHO/OX1R cells, orexin A calcium Fluo-8 fluorescence; inhibition, % at 5 µM; 1,100 tested, 38% active; AID 492963; in the data active = inhibition above about 29%
CHO Ca counter: counter-screen: parental CHO calcium response change, triplicate; 1,100 tested, 9.3% active; AID 492965; shares compounds with OX1R antag-1; parental CHO-K1, ATP-induced calcium, Fluo-8 fluorescence; inhibition, % at 5.6 µM;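 active = inhibition above a per-plate limit, the mean inhibition of that plate's test compounds plus 3 SD, cut at about 25% in these data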
Large screens that a line does not name were inactive (follow-up assays come after a bar, where shown); ! = not active in a repeat.

O=C(CCc1cn(Cc2ccc(F)cc2)c2ccccc12)N1CCOCC1	OXTR agonist 20 | OXTR ag confirm inactive | V1R ag counter 3x inactive
CCCn1c(N)c(C(=O)CSc2nnc(C3CC3)n2C2CC2)c(=O)[nH]c1=O	none
CCOC(=O)c1c(NC(=O)CN2C(=O)C(=O)N(C(C)C)C2=O)sc(C)c1CC	none
Cn1cccc1P(=O)(c1cccn1C)c1cccn1C	OXTR agonist 30.8 | OXTR ag confirm inactive | V1R ag counter 3x inactive
O=C(COC(=O)c1cccc(S(=O)(=O)N2CCOCC2)c1)Nc1nc(-c2ccccc2Cl)cs1	none | OX1R Ca confirm 36 | CHO Ca counter 26
O=C(COC(=O)c1ccc(F)c(S(=O)(=O)N2CCOCC2)c1)NCCc1ccc(F)cc1	none
COc1ccc(-c2sc3ccccc3c2/C=C/c2ccncc2)cc1	none
COC(=O)[C@H](CC(C)C)N1Cc2cc(OC)cc(OC)c2-c2ccccc2S1(=O)=O	none (no result: OXTR potentiator, V1R ag counter, OXTR agonist)
CCOC(=O)C1CCN(C(=O)c2ccc3c(c2)OCO3)CC1	CHO parental Ca 57.0
CC(C)C(NC(=O)c1ccc(F)cc1)C(=O)NC1(C)CCS(=O)(=O)C1 (configuration not stated)	none
COc1ccccc1CNC(=O)COC(=O)C1CCN(S(=O)(=O)c2ccc(C)c(C)c2)CC1	none
COC(=O)C1=C(C)N(Cc2ccccc2)C(=NCc2cccc(Cl)c2)N[C@H]1c1cccc(F)c1	OX1R antag-1 61, OXTR agonist 22 | OXTR ag confirm inactive | V1R ag counter 3x inactive | OX1R Ca confirm 51 | CHO Ca counter inactive
O=C(COc1ccccc1Br)Nc1ccccc1C(F)(F)F	none
COC(=O)C(Cc1ccccc1)NC(=O)CCc1c[nH]c2ccccc12 (configuration not stated)	none | OX1R Ca confirm 37 | CHO Ca counter inactive
O=C(OCC(=O)N1CCCC1=O)c1ccc(Cl)cc1[N+](=O)[O-]	OX1R antag-2 58
O=C(CCC1CCCN(Cc2ccncc2)C1)NCc1ccc(F)c(F)c1 (configuration not stated)	none
C#CCOCCOCCOCCNc1nc(N2CCN(C(=O)CCCCCCCCCCNC(=O)[C@H](CCCCN)n3cc(CCO)nn3)CC2)nc(N2CCN(C(=O)CCCCCCCCCCNC(=O)[C@H](CCCN=C(N)N)n3cc(C[C@@H](C)CC)nn3)CC2)n1	none
Cc1nc2c(c(=O)c3ccccc3n2C)c(=O)n1C1CCCCCC1	OXTR agonist 20 | OXTR ag confirm inactive | V1R ag counter 3x inactive
COc1cccc(C(C(=O)NCc2ccccc2)N(C(=O)c2csnn2)C2CC2)c1 (configuration not stated)	none
Cc1ccc(NS(=O)(=O)c2ccc(C(=O)NCC(c3ccco3)N3CCCCC3)cc2)cc1 (configuration not stated)	OXTR agonist 24 | OXTR ag confirm 24 | V1R ag counter 3x inactive
COc1cccc(NS(=O)(=O)c2ccc3c(c2)CCN3C(C)=O)c1	OXTR agonist 20 | OXTR ag confirm inactive | V1R ag counter 3x inactive
COc1ccccc1NC(=O)C1CCCN1S(=O)(=O)c1cccc2nsnc12 (configuration not stated)	OX1R antag-2 76.1
COC(=O)c1cccc(NC(=S)NCc2ccc(Cl)cc2)c1	OXTR agonist 21 | OXTR ag confirm inactive | V1R ag counter 3x inactive | OX1R Ca confirm inactive | CHO Ca counter inactive
CCOc1ccccc1NC(=O)CN(c1nccs1)S(=O)(=O)c1ccc(N)cc1	none | OX1R Ca confirm 30 | CHO Ca counter inactive
O=C(CN1CCN(S(=O)(=O)c2ccc(F)cc2)CC1)Nc1ccc(Cl)cn1	none
Cc1cccc(OCC(=O)Nc2ccncc2)c1C	OXTR agonist 20 | OXTR ag confirm inactive | V1R ag counter 3x inactive | OX1R Ca confirm inactive | CHO Ca counter 51
O=C(NC1CCCC1)C(NS(=O)(=O)c1cccc2nsnc12)c1ccccc1 (configuration not stated)	OX1R antag-2 53
Cc1noc(C)c1NC(=O)N(C)C[C@H]1Oc2ccc(NC(=O)c3ccncc3)cc2C(=O)N([C@H](C)CO)C[C@@H]1C	none
Cc1nn(CCC(=O)O)c2nc(-c3cccnc3)cc(C(F)(F)F)c12	none
COc1ccc(NS(=O)(=O)c2ccc(N3CCOCC3)c(N)c2)cc1	OXTR agonist 20.4 | OXTR ag confirm inactive | V1R ag counter 3x inactive
O=C(NCc1cccc(Cl)c1)c1ccc(CS(=O)Cc2ccc(Cl)cc2)o1 (configuration not stated)	none
C[C@@H](NC(=O)[C@@H]1Cc2ccccc2CN1)C(=O)NCC1CCCO1 (some centres not stated)	none
O=C(NCC1CCN(Cc2cccc(Cl)c2)CC1)Nc1ccc(Cl)cc1	OXTR agonist 23.4 | OXTR ag confirm inactive | V1R ag counter 3x inactive
COc1cc2c(ccc3cc(OC)c(OC)c(O)c32)cc1O	none
CC(C(=O)Nc1ccc(Br)cc1)N(C)CC(=O)NCc1ccco1 (configuration not stated)	none
COc1ccccc1CCNC(C)CCc1ccc(O)cc1 (configuration not stated)	none
C=CCn1c(SCCCC)nc(O)cc1=O	OXTR agonist 33 | OXTR ag confirm inactive | V1R ag counter 3x inactive
O=C(NCCn1cc(SCc2ccc(F)cc2)c2ccccc21)c1ccccc1F	CHO parental Ca 71
CCCCN(CCCC)c1ccc(C(=O)c2ccccc2C(=O)O)c(O)c1	OX1R antag-1 78, CHO parental Ca 94, OXTR agonist 34 | OXTR ag confirm inactive | V1R ag counter 3x inactive
CCOc1ccc(NS(=O)(=O)c2ccc(C(=O)NCC3(N(C)C)CCCCC3)cc2)cc1	CHO parental Ca 54.9, OXTR agonist 24.0 | OXTR ag confirm inactive | V1R ag counter 3x inactive
N#CC1=C(N)SC(N)=C(C#N)C1c1ccnc2ccccc12	none
CNC(=S)/N=C/NOCc1ccc(Cl)cc1Cl	OX1R antag-1 41 | OX1R Ca confirm inactive | CHO Ca counter inactive
O=[N+]([O-])c1ccc(Cl)cc1CNc1ccc(F)c(F)c1	none | OX1R Ca confirm inactive | CHO Ca counter inactive
Oc1ccc(Cl)cc1CNCc1ccc(Cl)nc1	OXTR agonist 20.1 | OXTR ag confirm 20.6 | V1R ag counter 3x inactive
O=C(CCCC(=O)c1ccccc1)Nc1ccc(O)cc1	none
